According to ChEMBL document CHEMBL2429772, “Selective arylsulfonamide inhibitors of ADAM-17: hit optimization and activity in ovarian cancer cell models” (J Med Chem, 2013):
pIC50: −log10 of the molar value.

Columns and labels:
[1] = target: 72 kDa type IV collagenase (Homo sapiens, UniProt P08253); assay: Inhibition of recombinant human MMP-2 using Mca-Lys-Pro-Leu-Gly-Leu-Dap(Dnp)-Ala-Arg-NH2 as substrate incubated for 4 hrs measured every 15 secs for 20 mins by fluorimetric assay
Outline: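 Pro-MMP-2 was activated with 2 mM APMA for 1 h at 37 °C and used at 0.56 nM final. It was preincubated with inhibitor for 4 h at 25 °C in Tris 50 mM pH 7.5 buffer containing NaCl, CaCl2, Brij-35 and 1% DMSO. Substrate was at 2 µM final, ex 325/em 400 nm, run in duplicate. IC50 was taken from initial-velocity ratios, vi/vo = 1/(1+[I]/IC50).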

[2] = target: T1, Disintegrin and metalloproteinase domain-containing protein 17 (Homo sapiens, UniProt P78536); assay: Inhibition of recombinant human ADAM-17 using Mca-Lys-Pro-Leu-Gly-Leu-Dap(Dnp)-Ala-Arg-NH2 as substrate incubated for 30 mins measured every 15 secs for 20 mins by fluorimetric assay
Outline: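 Enzyme at 5 nM final was preincubated with inhibitor for 30 min at 37 °C in Tris 25 mM pH 9, ZnCl2 25 µM, 0.005% Brij-35. Substrate was at 2 µM final. Fluorescence increase (ex 325/em 400 nm) gave initial rates, in duplicate. IC50 was derived from vi/vo = 1/(1+[I]/IC50).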

[3] = target: T2, Interstitial collagenase (Homo sapiens, UniProt P03956); assay: Inhibition of recombinant human MMP-1 using Mca-Lys-Pro-Leu-Gly-Leu-Dap(Dnp)-Ala-Arg-NH2 as substrate incubated for 4 hrs measured every 15 secs for 20 mins by fluorimetric assay
T2 sequence (P03956 whole entry): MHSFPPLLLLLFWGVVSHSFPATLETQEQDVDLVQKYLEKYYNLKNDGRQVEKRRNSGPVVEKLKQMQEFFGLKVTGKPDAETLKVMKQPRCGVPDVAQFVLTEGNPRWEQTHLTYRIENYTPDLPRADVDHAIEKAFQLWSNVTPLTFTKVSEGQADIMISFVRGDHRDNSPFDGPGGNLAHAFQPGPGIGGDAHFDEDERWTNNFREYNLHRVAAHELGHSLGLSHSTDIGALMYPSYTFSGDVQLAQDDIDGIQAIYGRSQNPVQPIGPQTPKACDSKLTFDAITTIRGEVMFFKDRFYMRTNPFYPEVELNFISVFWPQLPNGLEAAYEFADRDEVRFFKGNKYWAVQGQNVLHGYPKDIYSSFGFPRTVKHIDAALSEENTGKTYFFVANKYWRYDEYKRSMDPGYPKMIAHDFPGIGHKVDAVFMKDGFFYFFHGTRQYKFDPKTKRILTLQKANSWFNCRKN
Outline: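 Pro-MMP-1 was activated with 2 mM APMA for 2 h at 37 °C. Enzyme (2.0 nM final) was incubated with inhibitor in Tris 50 mM pH 7.5, NaCl 150 mM, CaCl2 10 mM, 0.05% Brij-35, 1% DMSO for 4 h at 25 °C. Substrate was added at 2 µM final. Fluorescence (ex 325/em 400 nm) was read for initial rates, in duplicate. IC50 came from vi/vo = 1/(1+[I]/IC50).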

[4] = target: Matrix metalloproteinase-14 (Homo sapiens, UniProt P50281); assay: Inhibition of recombinant human MMP-14 catalytic domain using Mca-Lys-Pro-Leu-Gly-Leu-Dap(Dnp)-Ala-Arg-NH2 as substrate incubated for 4 hrs measured every 15 secs for 20 mins by fluorimetric assay
Outline: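 MMP-14 catalytic domain was used at 1.0 nM final with no activation step. It was incubated with inhibitor for 4 h at 25 °C in Tris 50 mM pH 7.5 buffer with NaCl 150 mM, CaCl2 10 mM, 0.05% Brij-35 and 1% DMSO. Substrate was at 2 µM final, ex 325/em 400 nm, duplicate wells. IC50 was fitted by vi/vo = 1/(1+[I]/IC50).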

[5] = target: T1, Disintegrin and metalloproteinase domain-containing protein 17; assay: Inhibition of ADAM-17 in human A2780 cells assessed as inhibition of pervanadate-induced sALCAM release incubated for 30 mins prior to pervanadate induction measured after 90 mins by ELISA; format: cell-based
[6] = target: T1, Disintegrin and metalloproteinase domain-containing protein 17; assay: Inhibition of ADAM-17 in human A2780 cells assessed as inhibition of EGF-induced sALCAM release incubated for 30 mins prior to EGF induction measured after 18 hrs by ELISA; format: cell-based
[7] = target: T3, Disintegrin and metalloproteinase domain-containing protein 10 (Homo sapiens, UniProt O14672); assay: Inhibition of recombinant human ADAM-10 using Mca-Lys-Pro-Leu-Gly-Leu-Dap(Dnp)-Ala-Arg-NH2 as substrate incubated for 1 hr measured every 15 secs for 20 mins by fluorimetric assay
T3 sequence (O14672 whole entry): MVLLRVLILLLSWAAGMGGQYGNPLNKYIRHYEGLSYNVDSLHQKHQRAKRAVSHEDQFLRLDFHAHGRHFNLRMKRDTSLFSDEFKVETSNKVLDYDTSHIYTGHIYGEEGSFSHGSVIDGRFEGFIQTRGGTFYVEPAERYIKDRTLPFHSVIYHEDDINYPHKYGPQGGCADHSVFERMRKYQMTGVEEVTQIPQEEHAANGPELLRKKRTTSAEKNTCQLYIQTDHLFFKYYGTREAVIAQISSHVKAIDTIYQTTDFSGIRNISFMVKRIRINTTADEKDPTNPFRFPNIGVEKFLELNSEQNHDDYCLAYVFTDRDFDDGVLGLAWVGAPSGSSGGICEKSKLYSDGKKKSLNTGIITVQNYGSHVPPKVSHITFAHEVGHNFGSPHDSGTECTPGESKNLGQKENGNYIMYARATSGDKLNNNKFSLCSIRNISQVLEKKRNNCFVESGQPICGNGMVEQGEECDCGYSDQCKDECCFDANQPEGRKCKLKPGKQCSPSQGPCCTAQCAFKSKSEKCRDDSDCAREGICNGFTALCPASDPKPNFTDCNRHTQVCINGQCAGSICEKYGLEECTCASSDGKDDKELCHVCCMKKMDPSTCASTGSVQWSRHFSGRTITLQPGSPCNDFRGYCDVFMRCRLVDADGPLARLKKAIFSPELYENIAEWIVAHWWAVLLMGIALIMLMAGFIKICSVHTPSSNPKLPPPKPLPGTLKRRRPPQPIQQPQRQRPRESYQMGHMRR
Outline: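 Enzyme at 20 nM final was preincubated with inhibitor for 1 h at 37 °C in pH 9 buffer (Tris 25 mM, ZnCl2 25 µM, 0.005% Brij-35). Substrate was at 10 µM final. Fluorescence (ex 325/em 400 nm) was followed for initial velocity, in duplicate. IC50 was calculated with vi/vo = 1/(1+[I]/IC50).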

[8] = target: T1, Disintegrin and metalloproteinase domain-containing protein 17; assay: Inhibition of ADAM-17 in human A2774 cells assessed as inhibition of EGF-induced sALCAM release incubated for 30 mins prior to EGF induction measured after 18 hrs by ELISA; format: cell-based
[9] = target: T1, Disintegrin and metalloproteinase domain-containing protein 17; assay: Inhibition of ADAM-17 in human SKOV3 cells transfected with luciferase gene assessed as inhibition of EGF-induced sALCAM release incubated for 30 mins prior to EGF induction measured after 18 hrs by ELISA; format: cell-based, SK-OV-3
[10] = Cytotoxicity against human A2774 cells assessed as cell viability at 0.01 to 10 uM after 24 to 72 hrs by MTT assay; format: cell-based; conditions: a2774, 10 µM
[11] = test system: A2780; assay: Cytotoxicity against human A2780 cells assessed as cell viability at 0.01 to 10 uM after 24 to 72 hrs by MTT assay; format: cell-based; conditions: a2780, 10 µM
[12] = target: T1, Disintegrin and metalloproteinase domain-containing protein 17; assay: Inhibition of ADAM-17 in human SKOV3 cells transfected with luciferase gene assessed as inhibition of pervanadate-induced sALCAM release incubated for 30 mins prior to pervanadate induction measured after 90 mins by ELISA; format: cell-based, SK-OV-3
[13] = target: Matrix metalloproteinase-9 (Homo sapiens, UniProt P14780); assay: Inhibition of recombinant human MMP-9 using Mca-Lys-Pro-Leu-Gly-Leu-Dap(Dnp)-Ala-Arg-NH2 as substrate incubated for 4 hrs measured every 15 secs for 20 mins by fluorimetric assay
Outline: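 Pro-MMP-9 was activated with 1 mM APMA for 1 h at 37 °C and used at 1.3 nM final. Inhibitor was incubated with enzyme for 4 h at 25 °C in Tris 50 mM pH 7.5, NaCl 150 mM, CaCl2 10 mM, 0.05% Brij-35, 1% DMSO. Substrate was at 2 µM final, ex 325/em 400 nm, in duplicate. IC50 was obtained from vi/vo = 1/(1+[I]/IC50).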

[14] = target: T1, Disintegrin and metalloproteinase domain-containing protein 17; assay: Inhibition of ADAM-17 in human A2774 cells assessed as inhibition of pervanadate-induced sALCAM release incubated for 30 mins prior to pervanadate induction measured after 90 mins by ELISA; format: cell-based
[15] = test system: SK-OV-3; assay: Cytotoxicity against human SKOV3 cells transfected with luciferase gene assessed as cell viability at 0.01 to 10 uM after 24 to 72 hrs by MTT assay; format: cell-based; conditions: sk-ov-3, 10 µM

72 kDa type IV collagenase, sequence (P08253 whole entry): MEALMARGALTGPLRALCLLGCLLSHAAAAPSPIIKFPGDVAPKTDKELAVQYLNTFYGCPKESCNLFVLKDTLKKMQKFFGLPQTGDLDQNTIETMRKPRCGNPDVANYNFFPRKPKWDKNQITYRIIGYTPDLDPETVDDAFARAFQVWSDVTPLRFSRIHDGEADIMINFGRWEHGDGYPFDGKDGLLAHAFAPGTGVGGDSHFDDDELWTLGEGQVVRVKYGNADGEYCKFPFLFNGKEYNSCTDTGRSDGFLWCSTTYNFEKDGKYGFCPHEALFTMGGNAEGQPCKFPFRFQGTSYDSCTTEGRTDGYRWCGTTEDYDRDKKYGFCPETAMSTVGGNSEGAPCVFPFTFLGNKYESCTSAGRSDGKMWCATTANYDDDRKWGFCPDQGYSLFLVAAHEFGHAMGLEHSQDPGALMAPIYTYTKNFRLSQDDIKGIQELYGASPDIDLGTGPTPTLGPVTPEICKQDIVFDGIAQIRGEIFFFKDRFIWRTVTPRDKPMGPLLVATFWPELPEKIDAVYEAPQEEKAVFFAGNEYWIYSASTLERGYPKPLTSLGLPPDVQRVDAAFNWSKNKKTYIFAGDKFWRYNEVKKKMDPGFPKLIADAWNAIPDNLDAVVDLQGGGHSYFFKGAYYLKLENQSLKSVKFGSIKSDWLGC
T1 sequence (P78536 whole entry, the tested form may be a part): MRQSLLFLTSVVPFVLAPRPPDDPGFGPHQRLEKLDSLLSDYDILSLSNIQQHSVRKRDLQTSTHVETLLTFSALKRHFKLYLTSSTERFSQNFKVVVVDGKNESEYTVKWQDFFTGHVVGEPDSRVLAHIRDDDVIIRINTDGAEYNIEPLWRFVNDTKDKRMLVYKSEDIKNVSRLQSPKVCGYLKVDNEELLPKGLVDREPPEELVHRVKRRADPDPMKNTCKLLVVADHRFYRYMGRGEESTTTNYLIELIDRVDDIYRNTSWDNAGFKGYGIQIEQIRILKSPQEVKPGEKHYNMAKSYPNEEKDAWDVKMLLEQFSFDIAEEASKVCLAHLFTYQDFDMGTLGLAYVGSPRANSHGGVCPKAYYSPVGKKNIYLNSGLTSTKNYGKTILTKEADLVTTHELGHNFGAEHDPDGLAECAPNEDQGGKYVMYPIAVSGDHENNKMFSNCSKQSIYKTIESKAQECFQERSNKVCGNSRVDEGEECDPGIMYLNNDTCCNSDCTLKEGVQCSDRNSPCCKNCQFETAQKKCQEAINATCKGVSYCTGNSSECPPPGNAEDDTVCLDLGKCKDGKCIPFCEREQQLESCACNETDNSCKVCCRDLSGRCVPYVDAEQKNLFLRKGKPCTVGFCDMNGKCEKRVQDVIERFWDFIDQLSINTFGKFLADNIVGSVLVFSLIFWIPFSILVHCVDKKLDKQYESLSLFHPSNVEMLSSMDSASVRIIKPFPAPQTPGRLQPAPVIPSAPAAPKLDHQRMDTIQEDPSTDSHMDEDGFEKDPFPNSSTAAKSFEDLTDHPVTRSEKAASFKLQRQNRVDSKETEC
Matrix metalloproteinase-9, sequence (P14780 whole entry): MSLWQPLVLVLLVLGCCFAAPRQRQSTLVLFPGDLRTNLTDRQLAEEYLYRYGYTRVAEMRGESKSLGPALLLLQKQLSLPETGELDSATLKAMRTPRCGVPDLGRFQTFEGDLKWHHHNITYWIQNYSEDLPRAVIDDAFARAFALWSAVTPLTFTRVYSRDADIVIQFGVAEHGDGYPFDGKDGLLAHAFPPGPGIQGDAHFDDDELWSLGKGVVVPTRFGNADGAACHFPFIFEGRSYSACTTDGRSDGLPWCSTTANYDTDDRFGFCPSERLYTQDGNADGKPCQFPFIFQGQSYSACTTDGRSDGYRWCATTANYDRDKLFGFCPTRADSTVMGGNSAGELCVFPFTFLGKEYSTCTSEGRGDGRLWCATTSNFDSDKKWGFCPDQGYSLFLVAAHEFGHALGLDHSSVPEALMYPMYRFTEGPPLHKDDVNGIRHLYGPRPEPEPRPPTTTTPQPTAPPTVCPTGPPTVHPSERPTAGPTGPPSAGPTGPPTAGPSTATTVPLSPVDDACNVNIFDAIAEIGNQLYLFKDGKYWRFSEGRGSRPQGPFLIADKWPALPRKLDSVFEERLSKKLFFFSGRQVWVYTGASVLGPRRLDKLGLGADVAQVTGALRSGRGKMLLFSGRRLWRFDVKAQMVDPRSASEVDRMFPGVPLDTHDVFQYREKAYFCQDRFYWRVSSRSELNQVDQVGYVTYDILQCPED

O=C(O)CNS(=O)(=O)c1ccc(OCc2cc(Br)cc(Br)c2)cc1
pIC50 [1]: 3.90
pIC50 [2]: < 4.30

COc1ccc(-c2cc(Br)cc(COc3ccc(S(=O)(=O)NCC(=O)NO)cc3)c2)cc1
pIC50 [3]: < 3.70
pIC50 [1]: 5.42
pIC50 [2]: 6.49
pIC50 [4]: 3.77

O=C(CNS(=O)(=O)c1ccc(OCc2cc(Br)cc(-c3cccnc3)c2)cc1)NO
pIC50 [3]: < 3.30
pIC50 [1]: 5.98
pIC50 [2]: 6.30
pIC50 [4]: 4.67

O=C(NCCC[C@@H](NS(=O)(=O)c1ccc(OCc2cc(Br)cc(Br)c2)cc1)C(=O)NO)OCc1ccccc1
pIC50 [3]: 3.43
pIC50 [1]: 5.84
pIC50 [5]: 6.46
pIC50 [6]: 5.00
pIC50 [7]: 6.52
pIC50 [8]: 5.12
pIC50 [9]: 5.25
Activity [10]: Non-toxic
Activity [11]: Non-toxic
pIC50 [12]: 6.46
pIC50 [2]: 7.96
pIC50 [13]: 5.36
pIC50 [14]: 6.56
Activity [15]: Non-toxic
pIC50 [4]: 4.17

NC(=O)NCCC[C@@H](NS(=O)(=O)c1ccc(OCc2cc(Br)cc(Br)c2)cc1)C(=O)NO
pIC50 [3]: < 3.30
pIC50 [5]: > 8.00
pIC50 [6]: 6.07
pIC50 [8]: 6.19
pIC50 [9]: 5.37
Activity [10]: Non-toxic
Activity [11]: Non-toxic
pIC50 [12]: 7.24
pIC50 [14]: 7.35
Activity [15]: Non-toxic

O=C(CNS(=O)(=O)c1ccc(OCc2ccc(Br)cc2)cc1)NO
pIC50 [3]: 3.92
pIC50 [1]: 8.92
pIC50 [2]: 7.80
pIC50 [13]: 8.85
pIC50 [4]: 6.20

O=C(CNS(=O)(=O)c1ccc(OCc2ccc(F)cc2)cc1)NO
pIC50 [3]: 4.49
pIC50 [1]: 8.52
pIC50 [2]: 6.84
pIC50 [13]: 7.38
pIC50 [4]: 6.23

O=C(CNS(=O)(=O)c1ccc(OCc2ccc(OC(F)(F)F)cc2)cc1)NO
pIC50 [3]: 4.13
pIC50 [1]: 8.12
pIC50 [2]: 6.70
pIC50 [13]: 7.43
pIC50 [4]: 5.14

O=C(CNS(=O)(=O)c1ccc(OCc2ccc(-c3ccccc3)cc2)cc1)NO
pIC50 [3]: < 3.30
pIC50 [1]: 7.32
pIC50 [2]: 6.19
pIC50 [13]: 6.16
pIC50 [4]: 4.14

CC#CCOc1ccc(S(=O)(=O)NCC(=O)NO)cc1
pIC50 [3]: 4.55
pIC50 [1]: 6.96
pIC50 [2]: 7.77
pIC50 [13]: 6.05
pIC50 [4]: 5.54
